What was measured:
[1] = Drug excretion in SCID mouse xenografted with human HT-29 cells at 0.37 MBq/mouse, iv measured at 4 hrs using 177Lu labelled compound by gamma counter analysis; assay type: ADME, organism-based; conditions: in vivo
Procedure, shortened: (§1)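 Female SCID mice bearing s.c. flank HT-29 xenografts (5 × 10^6 cells in Matrigel, ~80 mm3). Given 10 μCi (0.37 MBq) 177Lu conjugate i.v. by tail vein; groups sacrificed at 4, 24, 72 h. Tissues weighed and gamma-counted as %ID/g, excretion as %ID; n = 5, mean ± SD. Blocking arms: colchicine 1 mg/kg i.p. beforehand, or D-lysine 40 mg/kg co-injected.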

[2] = Drug uptake in blood of SCID mouse xenografted with human HT-29 cells at 0.37 MBq/mouse, iv measured at 4 hrs using 177Lu labelled compound by gamma counter analysis; assay type: ADME, organism-based; conditions: in vivo; procedure, shortened: as §1
[3] = Drug uptake in lung of SCID mouse xenografted with human HT-29 cells at 0.37 MBq/mouse, iv measured at 4 hrs using 177Lu labelled compound by gamma counter analysis; assay type: ADME, organism-based; conditions: in vivo
Procedure, shortened: (§2)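 Female SCID mice (5 weeks) bore s.c. flank xenografts of HT-29 cells (5 × 10^6 in Matrigel), used at about 80 mm3 (two weeks) and randomized. Each mouse received 10 μCi (0.37 MBq) of HPLC-purified 177Lu-conjugate via tail vein. Tissues were excised, weighed and gamma-counted, expressed as %ID/g; mean ± SD, n = 5.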

[4] = Drug uptake in pancreas of SCID mouse xenografted with human HT-29 cells at 0.37 MBq/mouse, iv measured at 4 hrs using 177Lu labelled compound by gamma counter analysis; assay type: ADME, organism-based; conditions: in vivo; procedure, shortened: as §2
[5] = Drug uptake in spleen of SCID mouse xenografted with human HT-29 cells at 0.37 MBq/mouse, iv measured at 4 hrs using 177Lu labelled compound by gamma counter analysis; assay type: ADME, organism-based; conditions: in vivo
Procedure, shortened: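 Female SCID mice (5 weeks old) received s.c. flank HT-29 cells (5 × 10^6 in Matrigel). At ~80 mm3, two weeks later, mice were randomized and given 10 μCi (0.37 MBq) of purified 177Lu conjugate i.v. by tail vein. Mice were killed at 4, 24 or 72 h. Tissues were weighed and gamma counted as %ID/g, mean ± SD, n = 5. Tumor-to-tissue ratios were calculated.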

[6] = Drug uptake in kidney of SCID mouse xenografted with human HT-29 cells at 0.37 MBq/mouse, iv measured at 4 hrs using 177Lu labelled compound by gamma counter analysis; assay type: ADME, organism-based; conditions: in vivo; procedure, shortened: as §2
[7] = Drug uptake in heart of SCID mouse xenografted with human HT-29 cells at 0.37 MBq/mouse, iv measured at 24 hrs using 177Lu labelled compound by gamma counter analysis; assay type: ADME, organism-based; conditions: in vivo; procedure, shortened: as §2
[8] = Drug uptake in brain of SCID mouse xenografted with human HT-29 cells at 0.37 MBq/mouse, iv measured at 4 hrs using 177Lu labelled compound by gamma counter analysis; assay type: ADME, organism-based; conditions: in vivo; procedure, shortened: as §2
[9] = Drug uptake in SCID mouse xenografted with human HT-29 cells assessed as tumour retention at 0.37 MBq/mouse, iv measured at 24 hrs using 177Lu labelled compound by gamma counter analysis; assay type: ADME, organism-based; conditions: in vivo; procedure, shortened: as §1
[10] = Drug uptake in lung of SCID mouse xenografted with human HT-29 cells at 0.37 MBq/mouse, iv measured at 24 hrs using 177Lu labelled compound by gamma counter analysis; assay type: ADME, organism-based; conditions: in vivo; procedure, shortened: as §2
[11] = Drug uptake in SCID mouse xenografted with human HT-29 cells assessed as tumour retention level at 0.37 MBq/mouse, iv measured at 4 hrs using 177Lu labelled compound by gamma counter analysis; assay type: ADME, organism-based; conditions: in vivo; procedure, shortened: as §1
[12] = Drug uptake in small intestine of SCID mouse xenografted with human HT-29 cells at 0.37 MBq/mouse, iv measured at 24 hrs using 177Lu labelled compound by gamma counter analysis; assay type: ADME, organism-based; conditions: in vivo; procedure, shortened: as §2
[13] = Drug uptake in large intestine of SCID mouse xenografted with human HT-29 cells at 0.37 MBq/mouse, iv measured at 24 hrs using 177Lu labelled compound by gamma counter analysis; assay type: ADME, organism-based; conditions: in vivo; procedure, shortened: as §2
[14] = Drug uptake in muscle of SCID mouse xenografted with human HT-29 cells at 0.37 MBq/mouse, iv measured at 24 hrs using 177Lu labelled compound by gamma counter analysis; assay type: ADME, organism-based, Muscle tissue; conditions: in vivo; procedure, shortened: as §2
[15] = Drug uptake in bone of SCID mouse xenografted with human HT-29 cells at 0.37 MBq/mouse, iv measured at 24 hrs using 177Lu labelled compound by gamma counter analysis; assay type: ADME, organism-based, Bone element; conditions: in vivo; procedure, shortened: as §1
[16] = Drug uptake in brain of SCID mouse xenografted with human HT-29 cells at 0.37 MBq/mouse, iv measured at 24 hrs using 177Lu labelled compound by gamma counter analysis; assay type: ADME, organism-based; conditions: in vivo; procedure, shortened: as §2
[17] = Drug uptake in lung of SCID mouse xenografted with human HT-29 cells at 0.37 MBq/mouse, iv measured at 72 hrs using 177Lu labelled compound by gamma counter analysis; assay type: ADME, organism-based; conditions: in vivo; procedure, shortened: as §2
[18] = Drug uptake in liver of SCID mouse xenografted with human HT-29 cells at 0.37 MBq/mouse, iv measured at 72 hrs using 177Lu labelled compound by gamma counter analysis; assay type: ADME, organism-based; conditions: in vivo; procedure, shortened: as §2
[19] = Drug uptake in pancreas of SCID mouse xenografted with human HT-29 cells at 0.37 MBq/mouse, iv measured at 72 hrs using 177Lu labelled compound by gamma counter analysis; assay type: ADME, organism-based; conditions: in vivo; procedure, shortened: as §2
[20] = Drug uptake in small intestine of SCID mouse xenografted with human HT-29 cells at 0.37 MBq/mouse, iv measured at 72 hrs using 177Lu labelled compound by gamma counter analysis; assay type: ADME, organism-based; conditions: in vivo; procedure, shortened: as §2
[21] = Drug uptake in large intestine of SCID mouse xenografted with human HT-29 cells at 0.37 MBq/mouse, iv measured at 72 hrs using 177Lu labelled compound by gamma counter analysis; assay type: ADME, organism-based; conditions: in vivo; procedure, shortened: as §2
[22] = Drug uptake in kidney of SCID mouse xenografted with human HT-29 cells at 0.37 MBq/mouse, iv measured at 72 hrs using 177Lu labelled compound by gamma counter analysis; assay type: ADME, organism-based; conditions: in vivo; procedure, shortened: as §2
[23] = Drug uptake in muscle of SCID mouse xenografted with human HT-29 cells at 0.37 MBq/mouse, iv measured at 72 hrs using 177Lu labelled compound by gamma counter analysis; assay type: ADME, organism-based, Muscle tissue; conditions: in vivo; procedure, shortened: as §2
[24] = Drug uptake in brain of SCID mouse xenografted with human HT-29 cells at 0.37 MBq/mouse, iv measured at 72 hrs using 177Lu labelled compound by gamma counter analysis; assay type: ADME, organism-based; conditions: in vivo; procedure, shortened: as §2
[25] = Drug uptake in SCID mouse xenografted with human HT-29 cells assessed as tumour retention level at 0.37 MBq/mouse, iv measured at 72 hrs using 177Lu labelled compound by gamma counter analysis; assay type: ADME, organism-based; conditions: in vivo; procedure, shortened: as §1
[26] = Drug excretion in SCID mouse xenografted with human HT-29 cells at 0.37 MBq/mouse, iv measured after 72 hrs using 177Lu labelled compound; assay type: ADME, organism-based; conditions: in vivo; procedure, shortened: as §1
[27] = 1-Octanol-PBS buffer distribution coefficient, log D of natEu labelled compound at pH 7.4 by time resolved fluorescence analysis; assay type: physicochemical
Procedure, shortened: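 natEu-labelled conjugate (300 μg) in 0.2 mL PBS pH 7.4 partitioned against 0.2 mL 1-octanol; 100 μL aliquots from each layer dried under vacuum and taken up in water. Time-resolved fluorescence read at 590 nm with 380 nm excitation, and LogD7.4 calculated from the two layers.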

[28] = Drug uptake in blood of SCID mouse xenografted with human HT-29 cells at 0.37 MBq/mouse, iv measured at 24 hrs using 177Lu labelled compound by gamma counter analysis; assay type: ADME, organism-based; conditions: in vivo; procedure, shortened: as §1

SMILES	Drug excretion [1] [%ID]	Drug uptake [2] [% ID/g]	Drug uptake [3] [% ID/g]	Drug uptake [4] [% ID/g]	Drug uptake [5] [% ID/g]	Drug uptake [6] [% ID/g]	Drug uptake [7] [% ID/g]	Drug uptake [8] [% ID/g]	Drug uptake [9] [% ID/g]	Drug uptake [10] [% ID/g]	Drug uptake [11] [% ID/g]	Drug uptake [12] [% ID/g]	Drug uptake [13] [% ID/g]	Drug uptake [14] [% ID/g]	Drug uptake [15] [% ID/g]	Drug uptake [16] [% ID/g]	Drug uptake [17] [% ID/g]	Drug uptake [18] [% ID/g]	Drug uptake [19] [% ID/g]	Drug uptake [20] [% ID/g]	further results
Cc1cc(O)cc(C)c1C[C@H](NC(=O)[C@@H]1CCCN1C(=O)[C@H](CCCNC(=N)N)NC(=O)[C@H](CCCNC(=N)N)N(C)C(=O)[C@@H]1CCCN1C(=O)[C@H](CCCCN)NC(=O)[C@@H](CO)NC(=O)[C@@H](CO)NC(=O)[C@@H](CO)NC(=O)[C@H](Cc1cn(CCNC(=O)[C@H](CCCNC(=N)N)NC(=O)[C@H](CC(C)C)NC(=O)CCC(=O)O)nn1)NC(=O)CN1CCN(CC(=O)O)CCN(CC(=O)O)CCN(CC(=O)O)CC1)C(=O)N[C@H](C(=O)N[C@@H](CC(C)C)C(=O)O)C(C)(C)C	75	0.01	0.37	0.12	1	57	0.01	0.02	4.4	0.25	5.6	1.9	0.73	0.05	0.15	0.01	0.24	0.26	0.08	1.07	Drug uptake [21]: 0.36 % ID/g; Drug uptake [22]: 15 % ID/g; Drug uptake [23]: 0.01 % ID/g; Drug uptake [24]: 0.01 % ID/g; Drug uptake [25]: 2.6 % ID/g; Drug excretion [26]: 91.6 %ID; logD [27]: -3.71
Cc1cc(O)cc(C)c1C[C@H](NC(=O)[C@@H]1CCCN1C(=O)[C@H](CCCNC(=N)N)NC(=O)[C@H](CCCNC(=N)N)N(C)C(=O)[C@@H]1CCCN1C(=O)[C@H](CCCCN)NC(=O)[C@@H](CO)NC(=O)[C@@H](CO)NC(=O)[C@@H](CO)NC(=O)[C@H](Cc1cn(CC(=O)N[C@H](CO)C(=O)N[C@H](CO)C(=O)N[C@H](CO)C(=O)NCC(=O)NCCCC[C@H](NC(=O)[C@H](Cc2ccccc2)NC(=O)OCc2ccccc2)C(=O)NCCc2ccccc2)nn1)NC(=O)CN1CCN(CC(=O)O)CCN(CC(=O)O)CCN(CC(=O)O)CC1)C(=O)N[C@H](C(=O)N[C@@H](CC(C)C)C(=O)O)C(C)(C)C	36.6	0.83	4.3	0.84	19	64	0.6	0.11	5.1	2.2	8.4	5.6	2.6	0.38	1.8	0.04	1.2	5.3	0.68	3.2	Drug uptake [28]: 0.14 % ID/g; Drug uptake [21]: 1.62 % ID/g; Drug uptake [22]: 28 % ID/g; Drug uptake [23]: 0.12 % ID/g; Drug uptake [24]: 0.01 % ID/g; Drug uptake [25]: 3.4 % ID/g; Drug excretion [26]: 73 %ID
Cc1cc(O)cc(C)c1C[C@H](NC(=O)[C@@H]1CCCN1C(=O)[C@H](CCCNC(=N)N)NC(=O)[C@H](CCCNC(=N)N)N(C)C(=O)[C@@H]1CCCN1C(=O)[C@H](CCCCN)NC(=O)[C@@H](CO)NC(=O)[C@@H](CO)NC(=O)[C@@H](CO)NC(=O)[C@H](Cc1cn(CCNC(=O)[C@H](CCCNC(=N)N)NC(=O)[C@H](CC(C)C)NC(=O)C2OC2C(=O)O)nn1)NC(=O)CN1CCN(CC(=O)O)CCN(CC(=O)O)CCN(CC(=O)O)CC1)C(=O)N[C@H](C(=O)N[C@@H](CC(C)C)C(=O)O)C(C)(C)C (some centres not stated)	70	0.02	0.53	0.19	1.4	67	0.08	0.01	6.2	0.45	6.4	3.2	1.1	0.04	1.1	0.02	0.3	0.67	0.15	2.3	Drug uptake [28]: 0.01 % ID/g; Drug uptake [21]: 0.73 % ID/g; Drug uptake [22]: 46 % ID/g; Drug uptake [23]: 0.03 % ID/g; Drug uptake [24]: 0.02 % ID/g; Drug uptake [25]: 3.9 % ID/g; Drug excretion [26]: 80.8 %ID; logD [27]: -3.69

Source: ChEMBL document CHEMBL4350999, “Enhanced tumor retention of NTSR1-targeted agents by employing a hydrophilic cysteine cathepsin inhibitor” (Eur J Med Chem, 2019)
